Assay results reported in ChEMBL document CHEMBL1123394, “Systematic synthesis and biological evaluation of alpha- and beta-D-xylofuranosyl nucleosides of the five naturally occurring bases in nucleic acids and related analogues” (J Med Chem, 1986).
Values after ≈ are worked out from the molar mass of the structure shown.

Experiments:
Assay type in all cases: functional
Vero [1] = test: Antiviral activity was measured against forest virus in african green monkey kidney (Vero B) cells.; conditions: Chlorocebus sabaeus
Summary of the method: (§1)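 Inhibition of virus-induced cytopathogenicity scored in cell culture monolayers. Test compounds dissolved in growth medium at 100, 10, or 1 μg/mL or less.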

Vero [2] = test: Concentration required for microscopically detectable alteration of the normal cell morphology in Vero B cells.; conditions: Chlorocebus sabaeus
Summary of the method: (§2)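 Host-cell morphology inspected microscopically for detectable alteration, with compounds in growth medium at up to 200 or 400 μg/mL.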

Vero [3] = test: Antiviral activity was measured against Parainfluenza virus-3 in african green monkey kidney (Vero B) cells.; conditions: Chlorocebus sabaeus; summary of the method: as §1
WI-38 [4] = test: Antiviral activity was measured against Rhino virus-1A in human diploid (WI-38) cells.; summary of the method: as §1
[5] = Concentration required to reduce DNA synthesis in primary rabbit kidney cells using [3H-Methyl]-dThd incorporation; conditions: Oryctolagus cuniculus, read-out: ID50 (the source's name)
Summary of the method: (§3)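 Primary rabbit kidney cells with compounds in growth medium at 100, 10, or 1 μg/mL or less. Cell number and incorporation of [3H-methyl]dThd (DNA), [3H-5]Urd (RNA) or [3H2-4,5]leucine (protein) measured. ID50 taken as the dose giving 50% reduction in cell number or in DNA, RNA or protein synthesis.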

[6] = Concentration required to reduce protein synthesis in primary rabbit kidney cells usingi [3H2-4,5]leucine incorporation; conditions: Oryctolagus cuniculus, read-out: ID50 (the source's name); summary of the method: as §3
[7] = Number of living cells on the proliferation of mouse myeloma cells SP2 was measured at concentration 100 ug/mL at 48 hr.
Summary of the method: (§4)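 Mouse myeloma SP2 cells seeded at 123 × 10^3 cells and exposed to compound at 1, 10 or 100 μg/mL in growth medium. Living cells counted at 0, 48 and 96 h alongside untreated controls.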

WI-38 [8] = test: Concentration required for microscopically detectable alteration of the normal cell morphology in Wi-38 cells.; conditions: Homo sapiens; summary of the method: as §2
[9] = Dose required to reduce primary rabbit kidney cell growth; conditions: Oryctolagus cuniculus, read-out: ID50 (the source's name); summary of the method: as §3
[10] = Antiviral activity was measured against Herpes simplex virus (HSV-1 KOS) in rabbit kidney cells.; conditions: Oryctolagus cuniculus
Summary of the method: (§5)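 Inhibition of virus-induced cytopathogenicity in cell culture. Compounds were dissolved in growth medium at 100, 10 or 1 μg/mL or less.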

[11] = Number of living cells on the proliferation of mouse myeloma cells SP2 was measured at concentration 1 ug/mL at 48 hr.; summary of the method: as §4
[12] = Concentration required to reduce RNA synthesis in primary rabbit kidney cells using [3H-5]-Urd incorporation; conditions: Oryctolagus cuniculus, read-out: ID50 (the source's name); summary of the method: as §3
Vero [13] = test: Antiviral activity was measured against Reo virus-1 in african green monkey kidney (Vero B) cells.; conditions: Chlorocebus sabaeus; summary of the method: as §1
[14] = Number of living cells on the proliferation of mouse myeloma cells SP2 was measured at concentration 1 ug/mL at 0h.; summary of the method: as §4
[15] = Number of living cells on the proliferation of mouse myeloma cells SP2 was measured at concentration 10 ug/mL at 96 h.; summary of the method: as §4
[16] = Number of living cells on the proliferation of mouse myeloma cells SP2 was measured at concentration 100 ug/mL at 96 h.; summary of the method: as §4
WI-38 [17] = test: Antiviral activity was measured against Rhino virus-9 in human diploid (WI-38) cells.; summary of the method: as §1
[18] = Number of living cells on the proliferation of mouse myeloma cells SP2 was measured at concentration 100 ug/mL at 0h.; summary of the method: as §4
HeLa [19] = test: Concentration required for microscopically detectable alteration of the normal cell morphology in HeLa cells.; conditions: Homo sapiens; summary of the method: as §2
Vero [20] = test: Antiviral activity was measured against Sindbis virus in african green monkey kidney (Vero B) cells.; conditions: Chlorocebus sabaeus; summary of the method: as §1
[21] = Number of living cells on the proliferation of mouse myeloma cells SP2 was measured at concentration 10 ug/mL at 48 hr.; summary of the method: as §4
[22] = Antiviral activity was measured against Herpes simplex virus (HSV-2 G) in rabbit kidney cells.; conditions: Oryctolagus cuniculus; summary of the method: as §1
[23] = Concentration required for microscopically detectable alteration of the normal cell morphology in PRK cells.; conditions: Oryctolagus cuniculus; summary of the method: as §2
HeLa [24] = test: Antiviral activity was measured against Coxsackie virus B4 in HeLa cells.; conditions: Homo sapiens; summary of the method: as §5
[25] = Number of living cells on the proliferation of mouse myeloma cells SP2 was measured at concentration 1 ug/mL at 96 h.; summary of the method: as §4
Vero [26] = test: Antiviral activity was measured against Coxsackie virus B4 in african green monkey kidney (Vero B) cells.; conditions: Chlorocebus sabaeus; summary of the method: as §1
[27] = Antiviral activity was measured against vaccinia virus in rabbit kidney cells.; conditions: Oryctolagus cuniculus; summary of the method: as §5
HeLa [28] = test: Antiviral activity was measured against polio virus-1 in HeLa cells.; conditions: Homo sapiens; summary of the method: as §5
HeLa [29] = test: Antiviral activity was measured against vesicular stomatitis virus in HeLa cells.; conditions: Homo sapiens; summary of the method: as §5
[30] = Antiviral activity was measured against vesicular stomatitis virus in rabbit kidney cells.; conditions: Oryctolagus cuniculus; summary of the method: as §5
[31] = Antiviral activity was measured against Vesicular stomatitis virus in rabbit kidney cells.; conditions: Oryctolagus cuniculus; summary of the method: as §5
[32] = Antiviral activity was measured against Vaccinia virus in rabbit kidney cells.; conditions: Oryctolagus cuniculus; summary of the method: as §5
HeLa [33] = test: Antiviral activity was measured against Vesicular stomatitis virus in HeLa cells.; conditions: Homo sapiens; summary of the method: as §5
HeLa [34] = test: Antiviral activity was measured against Polio virus-1 in HeLa cells.; conditions: Homo sapiens; summary of the method: as §5

Nc1ncnc2c1ncn2[C@@H]1O[C@H](CO)[C@H](O)[C@H]1O
MCC (Vero [1]): > 40 µg/mL
MCC (Vero [2]): > 100 µg/mL
MCC (Vero [3]): > 40 µg/mL
MCC (WI-38 [4]): 20 µg/mL
IC50 [5]: 17 µg/mL (≈ 63.6 µM)
IC50 [6]: 37 µg/mL (≈ 138 µM)
No. of living cells [7]: 0.008
MCC (WI-38 [8]): 200 µg/mL
IC50 [9]: 23 µg/mL (≈ 86.1 µM)
MCC [10]: > 40 µg/mL
No. of living cells [11]: 0.864
IC50 [12]: 46 µg/mL (≈ 172 µM)
MCC (Vero [13]): > 40 µg/mL
No. of living cells [14]: 0.123
No. of living cells [15]: 0.4
No. of living cells [16]: 0
MCC (WI-38 [17]): 20 µg/mL
No. of living cells [18]: 0.123
MCC (HeLa [19]): 100 µg/mL
MCC (Vero [20]): > 40 µg/mL
No. of living cells [21]: 0.048
MCC [22]: > 40 µg/mL
MCC [23]: > 100 µg/mL
MCC (HeLa [24]): > 40 µg/mL
No. of living cells [25]: 1.368
MCC (Vero [26]): > 40 µg/mL

Nc1ncnc2c1ccn2[C@@H]1O[C@H](CO)[C@@H](O)[C@H]1O [TUBERCIDIN]
MCC (Vero [1]): > 0.4 µg/mL
MCC (Vero [2]): ≥ 0.4 µg/mL
MCC (Vero [3]): 0.2 µg/mL
MCC (WI-38 [4]): 0.01 µg/mL
MCC [27]: > 0.1 µg/mL
MCC (WI-38 [8]): 0.4 µg/mL
MCC [10]: > 0.1 µg/mL
MCC (Vero [13]): 0.1 µg/mL
MCC (WI-38 [17]): 0.007 µg/mL
MCC (HeLa [28]): 0.2 µg/mL
MCC (HeLa [29]): 0.07 µg/mL
MCC (HeLa [19]): ≥ 1 µg/mL
MCC (Vero [20]): > 0.1 µg/mL
MCC [22]: > 0.1 µg/mL
MCC [23]: ≥ 0.4 µg/mL
MCC (HeLa [24]): 0.2 µg/mL
MCC [30]: 0.07 µg/mL
MCC (Vero [26]): > 0.1 µg/mL

NC(=O)c1ncn([C@@H]2O[C@H](CO)[C@@H](O)[C@H]2O)n1 [RIBAVIRIN]
MCC [31]: 100 µg/mL
MCC (Vero [1]): 70 µg/mL
MCC (Vero [2]): ≥ 400 µg/mL
MCC [32]: 7 µg/mL
MCC (Vero [3]): 20 µg/mL
MCC (WI-38 [4]): 150 µg/mL
MCC (WI-38 [8]): > 400 µg/mL
MCC [10]: > 400 µg/mL
MCC (Vero [13]): 7 µg/mL
MCC (WI-38 [17]): 70 µg/mL
MCC (HeLa [33]): 20 µg/mL
MCC (HeLa [19]): ≥ 400 µg/mL
MCC (Vero [20]): 70 µg/mL
MCC [22]: > 400 µg/mL
MCC (HeLa [34]): 70 µg/mL
MCC [23]: > 400 µg/mL
MCC (HeLa [24]): 70 µg/mL
MCC (Vero [26]): 70 µg/mL
